Results as given in ChEMBL document CHEMBL1177864, “Synthesis and biological evaluation of some thio containing pyrrolo [2,3-d]pyrimidine derivatives for their anti-inflammatory and anti-microbial activities” (2010).
In brackets after ≈: the same amount, converted by molar mass. Activity calls are given as the source filed them. The rule behind the calls is not given here.

What was measured:
Rattus norvegicus [1] = assay: Antiinflammatory activity in Sprague-Dawley rat assessed as inhibition of carrageenan-induced paw edema at 50 to 70 mg/kg, sc administered 1 hr before carrageenan challenge measured after 4 hrs relative to control; details: dose mg/kg 50-70; route subcutaneous
Rattus norvegicus [2] = assay: Antiinflammatory activity in Sprague-Dawley rat assessed as inhibition of carrageenan-induced paw edema at 50 to 70 mg/kg, sc administered 1 hr before carrageenan challenge measured after 2 hrs relative to control; details: dose mg/kg 50-70; route subcutaneous
Rattus norvegicus [3] = assay: Antiinflammatory activity in Sprague-Dawley rat assessed as inhibition of carrageenan-induced paw edema at 50 to 70 mg/kg, sc administered 1 hr before carrageenan challenge measured after 1 hr relative to control; assay type: functional; details: dose mg/kg 50-70; route subcutaneous
In short: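 One hour later, baseline right hind paw volume was taken, then 0.05 mL of 1% carrageenan in sterile pyrogen-free 0.9% NaCl was injected into the plantar aponeurosis. Paw volume was read by water plethysmometer at 1, 2, 3 and 4 h. % inhibition = (1 − Rt/Rc) × 100 against carrageenan-only controls (n=5).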

Rattus norvegicus [4] = assay: Antiinflammatory activity in Sprague-Dawley rat assessed as inhibition of carrageenan-induced paw edema at 50 to 70 mg/kg, sc administered 1 hr before carrageenan challenge measured after 3 hrs relative to control; details: dose mg/kg 50-70; route subcutaneous
Bacillus subtilis [5] = assay: Antimicrobial activity against Bacillus subtilis ATCC 6633 after 24 hrs by microdilution assay; assay type: functional; details: ATCC 6633, 24 h
In short: (§1)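 MIC by micro-dilution per NCCLS 1997. Bacteria were subcultured overnight on Mueller-Hinton agar at 37 °C and passaged at least twice. Compounds were serially two-fold diluted in DMSO (1024 down to 16 stock levels) and mixed with sterile nutrient agar, then inoculum was added to the wells. MIC is the lowest concentration giving complete inhibition of macroscopic growth. Controls were DMSO, organism alone and medium alone.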

Staphylococcus aureus [6] = assay: Antimicrobial activity against Staphylococcus aureus ATCC 29213 after 24 hrs by microdilution assay; assay type: functional; details: ATCC 29213, 24 h
In short: (§2)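 MIC by microdilution following NCCLS 1997 guidelines. Compounds were serially two-fold diluted in DMSO from 1024 down to […], mixed with sterile nutrient agar, and inoculum was added to each well. MIC was read as the lowest concentration giving complete absence of macroscopic growth. Controls were DMSO, organism alone and medium alone. Bacteria were precultured on MHA at 37 °C overnight; Candida on SDA at 35 °C.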

Mycolicibacterium phlei [7] = assay: Antimicrobial activity against Mycobacterium phlei ATCC 10142 at 25 ug/disk by disk diffusion method; assay type: functional, organism-based
In short: (§3)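 Disc diffusion sensitivity test as per Bauer et al. Bacteria were subcultured on Mueller-Hinton agar overnight at 37 °C; Candida on SDA at 35 °C for 24-48 h, each passaged at least twice. DMSO served as solvent control; amoxicillin and fluconazole were references. Read-out was the inhibition zone.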

Pseudomonas aeruginosa [8] = assay: Antimicrobial activity against Pseudomonas aeruginosa ATCC […] at 25 ug/disk by disk diffusion method; assay type: functional; details: read-out: DIZ
In short: as §3

Staphylococcus aureus [9] = assay: Antimicrobial activity against Staphylococcus aureus ATCC 29213 at 25 ug/disk by disk diffusion method; assay type: functional; details: read-out: DIZ
In short: as §3

Escherichia coli [10] = assay: Antimicrobial activity against Escherichia coli ATCC 25922 after 24 hrs by microdilution assay; assay type: functional; details: ATCC 25922, 24 h
In short: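 MIC by microdilution following NCCLS 1997 guidelines. Bacteria were subcultured on Mueller-Hinton agar overnight at 37 °C and passaged at least twice. Compounds were serially two-fold diluted in DMSO (1024 down to 16), mixed with nutrient agar, and inoculated. MIC was the lowest concentration with no macroscopic growth. DMSO, organism-only and medium-only controls were included, with amoxicillin as reference.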

Bacillus subtilis [11] = assay: Antimicrobial activity against Bacillus subtilis ATCC 6633 at 25 ug/disk by disk diffusion method; assay type: functional; details: read-out: DIZ
In short: as §3

Pseudomonas aeruginosa [12] = assay: Antimicrobial activity against Pseudomonas aeruginosa ATCC […] after 24 hrs by microdilution assay; assay type: functional
In short: as §1

Candida albicans [13] = assay: Antimicrobial activity against Candida albicans ATCC 10231 at 25 ug/disk by disk diffusion method; assay type: functional, organism-based
In short: as §3

Escherichia coli [14] = assay: Antimicrobial activity against Escherichia coli ATCC 25922 at 25 ug/disk by disk diffusion method; assay type: functional; details: read-out: DIZ
In short: as §3

Staphylococcus aureus [15] = assay: Antimicrobial activity against Staphylococcus aureus ATCC 29213 at 20 ug/disk by disk diffusion method; assay type: functional, organism-based
In short: as §3

Candida albicans [16] = assay: Antimicrobial activity against Candida albicans ATCC 10231 at 20 ug/disk by disk diffusion method; assay type: functional, organism-based
In short: as §3

Escherichia coli [17] = assay: Antimicrobial activity against Escherichia coli ATCC 25922 at 20 ug/disk by disk diffusion method; assay type: functional, organism-based
In short: as §3

Pseudomonas aeruginosa [18] = assay: Antimicrobial activity against Pseudomonas aeruginosa ATCC […] at 20 ug/disk by disk diffusion method; assay type: functional, organism-based
In short: as §3

Mycolicibacterium phlei [19] = assay: Antimicrobial activity against Mycobacterium phlei ATCC 10142 at 20 ug/disk by disk diffusion method; assay type: functional, organism-based
In short: as §3

Bacillus subtilis [20] = assay: Antimicrobial activity against Bacillus subtilis ATCC 6633 at 20 ug/disk by disk diffusion method; assay type: functional; details: read-out: DIZ
In short: as §3

Staphylococcus aureus [21] = assay: Antimicrobial activity against Staphylococcus aureus ATCC 29213 at 4 ug/disk by disk diffusion method; assay type: functional, organism-based
Candida albicans [22] = assay: Antimicrobial activity against Candida albicans ATCC 10231 at 4 ug/disk by disk diffusion method; assay type: functional; details: read-out: DIZ
Mycolicibacterium phlei [23] = assay: Antimicrobial activity against Mycobacterium phlei ATCC 10142 at 4 ug/disk by disk diffusion method; assay type: functional, organism-based
Bacillus subtilis [24] = assay: Antimicrobial activity against Bacillus subtilis ATCC 6633 at 4 ug/disk by disk diffusion method; assay type: functional, organism-based
Escherichia coli [25] = assay: Antimicrobial activity against Escherichia coli ATCC 25922 at 4 ug/disk by disk diffusion method; assay type: functional, organism-based
Candida albicans [26] = assay: Antimicrobial activity against Candida albicans ATCC 10231 after 48 hrs by microdilution assay; assay type: functional; details: ATCC 10231, 48 h
In short: as §2

Pseudomonas aeruginosa [27] = assay: Antimicrobial activity against Pseudomonas aeruginosa ATCC […] at 4 ug/disk by disk diffusion method; assay type: functional, organism-based

SMILES | inhibition (INH) (Rattus norvegicus [1]) [%] | inhibition (INH) (Rattus norvegicus [2]) [%] | inhibition (INH) (Rattus norvegicus [3]) [%] | inhibition (INH) (Rattus norvegicus [4]) [%] | other results
N#Cc1c(-c2ccccc2)cn(-c2ccc(Cl)c(Cl)c2)c1N | 19.04 | 12.3 | 2.17 | 13.88 | –
Nc1nc(=S)[nH]c2c1c(-c1ccccc1)c(-c1ccccc1)n2Cc1ccccc1 | 24.76 | 3.84 | 1.73 | 13.97 | MIC (Bacillus subtilis [5]): 512 µg/mL (≈ 1250 µM); MIC (Staphylococcus aureus [6]): 256 µg/mL (≈ 627 µM)
O=c1/c(=C/c2ccccc2)sc2nc3c(c(-c4ccccc4)cn3-c3ccc(Cl)c(Cl)c3)c(=S)n12 | – | – | 0 | – | –
Nc1nc(=S)[nH]c2c1c(-c1ccccc1)cn2-c1ccc(Cl)c(Cl)c1 | 76.82 | 95.38 | 6.08 | 95.95 | –
CC1(C)S[C@@H]2[C@H](NC(=O)[C@H](N)c3ccc(O)cc3)C(=O)N2[C@H]1C(=O)O [AMOXICILLIN] | – | – | – | – | diameter of the inhibition zone (DIZ) (Mycolicibacterium phlei [7]): inactive; zone of inhibition at 25 µg/disc (Pseudomonas aeruginosa [8]): 12 mm; zone of inhibition at 25 µg/disc (Staphylococcus aureus [9]): 13 mm; MIC (Escherichia coli [10]): 256 µg/mL (≈ 701 µM); zone of inhibition at 25 µg/disc (Bacillus subtilis [11]): 12 mm; MIC (Pseudomonas aeruginosa [12]): 64 µg/mL (≈ 175 µM); diameter of the inhibition zone (DIZ) (Candida albicans [13]): inactive; MIC (Bacillus subtilis [5]): 64 µg/mL (≈ 175 µM); MIC (Staphylococcus aureus [6]): 16 µg/mL (≈ 43.8 µM); zone of inhibition at 25 µg/disc (Escherichia coli [14]): 13 mm
Cc1c(-n2c(N)c(C#N)c(-c3ccccc3)c2-c2ccccc2)n(C)n(-c2ccccc2)c1=O | 64.68 | 36.53 | 9.5 | 62.62 | diameter of the inhibition zone (DIZ) (Staphylococcus aureus [15]): inactive; diameter of the inhibition zone (DIZ) (Candida albicans [16]): inactive; diameter of the inhibition zone (DIZ) (Escherichia coli [17]): inactive; diameter of the inhibition zone (DIZ) (Pseudomonas aeruginosa [18]): inactive; diameter of the inhibition zone (DIZ) (Mycolicibacterium phlei [19]): inactive; MIC (Bacillus subtilis [5]): 512 µg/mL (≈ 1150 µM); zone of inhibition at 20 µg/disc (Bacillus subtilis [20]): 10 mm
S=c1[nH]c(=S)c2c(-c3ccccc3)c(-c3ccccc3)n(Cc3ccccc3)c2[nH]1 | 27.61 | 5.38 | 2.608 | 13.23 | MIC (Bacillus subtilis [5]): 512 µg/mL (≈ 1200 µM)
N=c1c2c(-c3ccccc3)cn(-c3ccc(Cl)c(Cl)c3)c2[nH]c(=S)n1-c1ccccc1 | 68.57 | 48.07 | 42 | 76.83 | –
Cc1c(-n2c(-c3ccccc3)c(-c3ccccc3)c3c(=N)n(-c4ccccc4)c(=S)[nH]c32)n(C)n(-c2ccccc2)c1=O | – | – | 1.98 | – | –
CC(C)Cc1ccc(C(C)C(=O)O)cc1 (stereo not drawn) [IBUPROFEN] | 69.52 | 45 | 6.08 | 60.66 | –
N#Cc1c(-c2ccccc2)c(-c2ccccc2)n(Cc2ccccc2)c1N | 23.8 | 4.23 | 3.04 | 12.59 | –
NNc1nc(N)c2c(-c3ccccc3)cn(-c3ccc(Cl)c(Cl)c3)c2n1 | 67.43 | 30 | 14.78 | 95.58 | –
NNc1nc(N)c2c(-c3ccccc3)c(-c3ccccc3)n(Cc3ccccc3)c2n1 | 79.04 | 61.15 | 10.43 | 73.9 | –
Cc1c(-n2c(-c3ccccc3)c(-c3ccccc3)c3c(=S)[nH]c(=S)[nH]c32)n(C)n(-c2ccccc2)c1=O | 28.8 | 3.94 | 0 | 14.1 | –
O=c1/c(=C/c2ccccc2)sc2nc3c(c(-c4ccccc4)c(-c4ccccc4)n3Cc3ccccc3)c(=S)n12 | – | – | 3.498 | – | –
OC(Cn1cncn1)(Cn1cncn1)c1ccc(F)cc1F [FLUCONAZOLE] | – | – | – | – | diameter of the inhibition zone (DIZ) (Staphylococcus aureus [21]): inactive; zone of inhibition at 4 µg/disc (Candida albicans [22]): 20 mm; diameter of the inhibition zone (DIZ) (Mycolicibacterium phlei [23]): inactive; diameter of the inhibition zone (DIZ) (Bacillus subtilis [24]): inactive; diameter of the inhibition zone (DIZ) (Escherichia coli [25]): inactive; MIC (Candida albicans [26]): 512 µg/mL (≈ 1670 µM); diameter of the inhibition zone (DIZ) (Pseudomonas aeruginosa [27]): inactive
Cc1c(-n2c(-c3ccccc3)c(-c3ccccc3)c3c(=S)n4c(=O)/c(=C/c5ccccc5)sc4nc32)n(C)n(-c2ccccc2)c1=O | – | – | 1.74 | – | –
Cc1c(-n2c(-c3ccccc3)c(-c3ccccc3)c3c(N)nc(=S)[nH]c32)n(C)n(-c2ccccc2)c1=O | 64.28 | 0 | 0 | 73.34 | –
S=c1[nH]c(=S)c2c(-c3ccccc3)cn(-c3ccc(Cl)c(Cl)c3)c2[nH]1 | 26 | 4.48 | 1.73 | 12.53 | –
